# Bioassay records as filed in PubChem.
# Rows were chosen to be rich in hits. Some 1.7% of all compounds tested hit in one or more screens of this group.
# Efflux pump mplx = antifungal efflux pump inhibition, Nile Red retention | AID 485275 | S. cerevisiae Candida pump triplex | 0.44% of 330,000 active | inhibition, % at 10 µM;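 active = plate passing quality check with inhibition over a set limit, or well fluorescence over plate mean plus 4 SD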;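 note: Nile Red retained in pooled yeast measured as flow cytometry median fluorescence; 0% = buffer negative control and 100% = Enniatin B positive control; higher means more Nile Red kept so more efflux inhibition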
# Neddyl block = inhibitors of human cullin neddylation; AID 651699; TR-FRET cullin neddylation, biochemical; 0.58% of 360,000 active; P61081+Q13564; inhibition, % at 25 µM; in the data active = inhibition above about 36%
# Pemphigus Ab inh = blocks pemphigus antibody binding to human desmoglein-3; 0.48% of 310,000 active; binding (percent of control), % at 10 µM; DSG3-coupled beads, scFv-anti-DSG3-GFP binding, flow cytometry; active compounds read low;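 active = binding more than 3 SD below its plate's average and above zero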;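 note: hits lower antibody fragment binding to DSG3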
# Target sequence (P32926 whole entry, looked up, the tested form may be a part): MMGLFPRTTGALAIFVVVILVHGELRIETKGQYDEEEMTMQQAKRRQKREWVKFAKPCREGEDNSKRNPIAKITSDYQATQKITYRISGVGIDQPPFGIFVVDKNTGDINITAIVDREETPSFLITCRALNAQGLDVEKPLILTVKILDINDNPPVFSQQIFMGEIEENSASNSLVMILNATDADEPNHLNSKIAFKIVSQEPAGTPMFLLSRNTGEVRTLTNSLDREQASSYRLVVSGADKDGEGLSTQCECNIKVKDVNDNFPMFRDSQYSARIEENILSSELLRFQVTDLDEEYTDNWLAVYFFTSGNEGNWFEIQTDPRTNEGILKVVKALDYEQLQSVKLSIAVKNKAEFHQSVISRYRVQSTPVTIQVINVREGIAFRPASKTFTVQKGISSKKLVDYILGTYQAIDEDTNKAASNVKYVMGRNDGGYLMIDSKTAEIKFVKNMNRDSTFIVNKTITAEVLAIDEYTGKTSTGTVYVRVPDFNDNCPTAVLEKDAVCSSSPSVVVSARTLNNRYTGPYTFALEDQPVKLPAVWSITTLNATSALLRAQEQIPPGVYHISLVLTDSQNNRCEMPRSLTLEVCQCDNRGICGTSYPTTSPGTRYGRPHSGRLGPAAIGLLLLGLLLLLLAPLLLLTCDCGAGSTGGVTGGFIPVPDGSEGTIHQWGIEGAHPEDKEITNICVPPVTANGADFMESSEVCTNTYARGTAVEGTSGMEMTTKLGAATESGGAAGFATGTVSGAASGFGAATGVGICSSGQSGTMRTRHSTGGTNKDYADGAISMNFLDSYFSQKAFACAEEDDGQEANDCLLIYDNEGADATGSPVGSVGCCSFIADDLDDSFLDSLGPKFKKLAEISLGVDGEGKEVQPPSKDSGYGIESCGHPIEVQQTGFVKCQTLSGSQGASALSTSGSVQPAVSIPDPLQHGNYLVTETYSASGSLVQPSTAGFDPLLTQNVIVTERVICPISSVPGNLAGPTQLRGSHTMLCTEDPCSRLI
# Arr AP2 block = inhibitors of human beta-arrestin and AP2 interaction. FITC-arrestin peptide / GST-AP2 beads, flow cytometry; AP2 beta2 appendage carries R879A mutation. inhibition, % at 10 µM. 0.31% of 340,000 active;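 active = inhibition above a set limit, near 3 SD of compounds lacking own fluorescence, cut at about 54% in these data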;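 note: plate controls were DMSO wells for no effect and 5 µM unlabelled arrestin peptide for full effect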
#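 System: GST-AP2 R879A glutathione beads; medium: PBS, Tween 20 0.05%, BSA 0.1%; reagent: fluorescein-tagged arrestin peptide at 50 nM final; schedule: pre-incubation 12 min, peptide binding 1 h, room temperature; detection: flow cytometry, FL1 (488/535 nm); read-out: inhibition as reduced fluorescein signal on beads, percent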
# Active calls of the source: *; x = no result shown.
SMILES,Efflux pump mplx,Neddyl block,Pemphigus Ab inh,Arr AP2 block
C[C@@H]1CC=C[C@H]2[C@H]1C(=O)N(Cc1ccccc1)[C@H]2c1ccc(/C=C/c2ccccc2)cc1F,0,42*,93,5
COc1cccc(OCc2cc(C(=O)NC(C)c3cnn(C)c3C)no2)c1 (centres undefined),0,0,104,-13
O=c1oc2ccccc2c(NC2CCCCC2)c1NS(=O)(=O)c1ccc(F)cc1,1,36,96,-17
CCn1c2ccccc2c2nc3ccccc3nc21,0,49*,111,19
COc1cc(C(=O)Nc2ccc(Oc3ncnc4sc(-c5ccccc5)cc34)cc2)cc(OC)c1OC,0,5,-10*,1
COc1ccc(OC)c(/C=C/C(=O)NC2=NCCS2)c1,0,42*,99,13
O=C(COc1ccc2ccccc2c1)Nc1ccc(Cc2ccncc2)cc1,0,-12,37*,13
CCOC(=O)c1cc2c(C)nn(-c3ccccc3)c2s1,0,15,-30*,-6
CCCn1c(N)c(N(CCOC)C(=O)c2ccc(F)cc2F)c(=O)[nH]c1=O,0,0,x,-4
CN(CC(=O)Nc1cccnc1)S(=O)(=O)c1ccc(Br)cc1,1,-4,111,-14
COc1ccc(NS(=O)(=O)c2cccc(C(=O)NC3CCC(O)CC3)c2)cc1 (centres undefined),0,-3,113,1
COc1cccc(N=c2oc3ccccc3cc2-c2nc3ccccc3[nH]2)c1,0,42*,x,2
CC(C)CCNS(=O)(=O)c1cc2c3c(c1)CCN3C(=O)CC2,0,-3,104,9
Cc1cc(-c2ccccc2)[nH]c(=O)c1C#N,0,50*,106,5
COc1cccc(/C=C2/NC(=O)N(CC(=O)Nc3ccc(C)cc3)C2=O)c1OCc1cccc(C(=O)O)c1,0,50*,x,4
C/C=C/C(O)c1ccc2ccccc2c1 (centres undefined),0,x,x,x
Nc1c(C(=O)N/N=C/c2ccc(Cl)cc2)cnn1-c1ccccc1,0,3,x,6
COc1ccc2oc(C(=O)OCC(=O)N3CC(C)OC(C)C3)c(C)c2c1 (centres undefined),0,x,x,10
CN1CCN(c2nc(N3CCN(CCO)CC3)nc3ccccc23)CC1,0,45*,104,0
S=c1[nH]nc(COc2ccccc2)n1/N=C/C=C/c1ccccc1,0,1,102,-18
O=C(c1ccc([N+](=O)[O-])cc1[N+](=O)[O-])n1cnc2ccccc21,0,-25,79*,38
O=C(CCCCn1ccc(=O)[nH]c1=O)Nc1ccc(C(=O)O)c(O)c1,x,29,95,-15
COc1ccc(C(=O)/C=C/Nc2ccc(S(N)(=O)=O)cc2)cc1OC,0,-77,71*,-19
CCN(CC(=O)Nc1ccc(OC)cc1)C(=O)c1ccc([N+](=O)[O-])cc1,0,-29,104,15
O=C(/C=C/c1ccccc1)NNC1=NS(=O)(=O)c2ccccc21,0,-10,92,6
SMILES,Efflux pump mplx,Neddyl block,Pemphigus Ab inh,Arr AP2 block
CCCCN(CCCC)C(=O)c1cc(Cl)ccc1[N+](=O)[O-],0,-13,-27*,7
CCC(C)(C)NC(=O)C(c1cccs1)N(C(=O)c1ccn[nH]1)c1cccc(OC)c1 (centres undefined),0,16,94,5
C/C(=N\NC(=O)CSCc1ccc([N+](=O)[O-])cc1)c1cccc(Br)c1,0,-8,105,-5
O=C(Nc1ccc(Nc2ccccc2)cc1)c1ccc(Br)cc1,0,30,95*,11
CC(=O)N1CCC(N(CCN2CCOCC2)C(=S)Nc2cc(C)ccc2C)CC1,0,0,x,0
CC(C)c1cc(C(=O)OCC(=O)NC2CCS(=O)(=O)C2)c(O)c(C(C)C)c1 (centres undefined),x,12,103,x
COc1cccc(NC(=O)c2cc(-c3ccco3)nc3ccccc23)c1,0,38*,111,38
COc1ccc(NC(=O)Nc2cc(C)ccn2)cc1,x,4,96,0
CCc1csc(CNC(=O)C2CCC(=O)N(Cc3cccc(F)c3)C2)n1 (centres undefined),0,4,101,-4
COc1ccc2oc(C(=O)NNC(=O)c3ccc(F)cc3)c(C)c2c1,0,42*,107,0
CCCC(=O)N(C1CC(C)C(C#N)(C#N)C1(C#N)C#N)N(C)C (centres undefined),0,53*,x,-2
CC(=O)C1=C(O)C(=O)OC1c1ccc(Cl)cc1 (centres undefined),0,-8,76*,-1
CC(C)OCCCNc1ncnc2c1[nH]c1ccccc12,0,38*,101,6
CCOc1ccccc1NC(=O)COC(=O)C(CC(C)C)N1C(=O)C2CC=CCC2C1=O (centres undefined),0,1,x,1
Nc1c2c(nc3ccn(Cc4ccccc4)c(=O)c13)CCC2,0,39*,104,-6
C=CCN(c1ccccc1OC)S(=O)(=O)c1cccc(C(=O)Nc2nnc(C3CC3)s2)c1,0,-9,104,-15
O=C(NCc1ccccc1)c1nc(-c2c(F)cccc2F)oc1-c1ccccc1,x,44*,x,x
CN(NC1OC(=O)c2ccccc21)c1ccc(C(F)(F)F)cc1[N+](=O)[O-] (centres undefined),0,-12,84*,3
COc1ccc(NC(=O)c2ccc(Cc3ccc(C)cc3)o2)cc1,0,6,95,23
Cc1cc2nc(/N=C(\N)NC(=O)N3c4ccccc4Sc4ccccc43)nc(C)c2cc1C,0,-47,114,4
CCCn1c(SCC(=O)Nc2ccccc2-c2ccccc2)nnc1-c1ccoc1C,0,0,106,7
COCCN1C=C(C(=O)OC)C(c2ccccc2C(F)(F)F)C(C(=O)OC)=C1,0,x,66,-8
O=C1C2CCCCC2C(=O)N1c1nccs1 (centres undefined),0,13,121,16
CC(C)(C)C(=O)Nc1ccc(S(=O)(=O)Nc2ccccn2)cc1,0,11,102,7
C(=C\c1ccco1)/C1=NN(c2ccccc2)C(c2ccco2)C1 (centres undefined),1.4*,x,110,-8
SMILES,Efflux pump mplx,Neddyl block,Pemphigus Ab inh,Arr AP2 block
Cc1cc(-c2csc(NC(=O)c3ccc(=O)[nH]c3)n2)c(C)n1Cc1ccco1,0,9,82*,26
COc1ccccc1NC(=O)Cn1c(CCC(=O)O)ccc1-c1ccc(C)cc1,0,6,96,10
O=C(COC(=O)/C=C/c1cccc(Cl)c1)Nc1c(F)cccc1F,0,-6,-5.5*,-6
Cc1nc(C(=O)N(C)C)nn1-c1cc(Cl)ccc1Cl,0,1,x,2
CCNC(=O)COC(=O)c1cc(-c2ccc(OC)cc2)nc2ccccc12,0,57*,101,16
COc1cc(CNC(=O)c2cc(-c3ccc(F)cc3C)n[nH]2)cc(OC)c1,x,6,x,x
